A short description of assay [1]: Her2 expression decrease, cell viability multiplex – SKBR3 breast tumor cells, AlphaScreen, ATP viability, primary screen (AID 461;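 active = Her2 level under about 52% in both replicate screens, with viability over 70% of control, limit read from the data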;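 for Her2 level: lower value means less Her2 protein in the cells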;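 for viability: percent of carrier control wells set as 100% viability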). Conditions: SKBR3 Her2 protein level, 18-24 h, measured here: SKBR3 viability, ATP luminescence, at 10 µM.
Assay [2] concerns the target Receptor tyrosine-protein kinase erbB-2 (Homo sapiens) (UniProt P04626). The assay is described as above. The conditions noted are these: 18-24 h, at 10 µM, stronger effect = lower value.
Assay [3] in a line: reduced viability of SK-BR-3 breast cancer cells – cell-based, 24 h, human, pilot screen (AID 572;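 active = viability at or below 10% of carrier control in both of two separate runs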;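 note: compound exposure lasted between 18 and 24 h rather than exactly 24 h; 100% = carrier-treated control wells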). Conditions: SK-BR-3 viability, CellTiter-Glo luminescence, at 10 µM, stronger effect = lower value. For orientation: Cellular ATP, detected with luciferase, serves as a proxy for viable cell number.
Assay [4] is described as follows: HUVEC growth inhibition – cell-based, human, primary screen (AID 575;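 active = viability at or below 30% in both replicate assays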;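 note: 100% = median of untreated cell wells with 0.1% DMSO on each plate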). Conditions: HUVEC proliferation, CellTiter-Glo luminescence, 72 h; at 10 µM; stronger effect = lower value. Put shortly: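 system = HUVEC primary cells | amount = 1250 cells/well | buffer or medium = supplemented EBM, 2% fetal bovine serum | dosing = single-point 10 µM, DMSO 0.1% final | times = 72 h compound incubation | detection = CTG luminescence | read-out = % viability relative to median vehicle-well signal on each plate | control set = vehicle and MePR control wells | format = collagen-coated 384-well format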

A short description of assay [5]: H69AR cell proliferation blockers – human, duplicate replicates, primary screen (AID 580;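 active = viability at or under a set limit in both replicates, limit being median viability minus 3 SD, cut at about 48% in these data, passing the limit was not always enough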;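 note: 100% = mean luminescence of untreated wells and 0% = no signal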). The conditions noted are these: H69AR lung tumor cells viability, ATP luminescence, 72 h; at 10 µM; stronger effect = lower value.
The nature of assay [6]: MRP1 drug-resistance reversers in H69AR cells – cell-based, doxorubicin co-treatment, pilot screen (AID 601;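 active = viability loss from added drug above about 55%, and viability with drug at most 40%, in both replicates, limit read from the data, passing the limit was not always enough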). Conditions: CellTiter-Glo, 72 h, at 10 µM; for differential viability (reversal): stronger effect = higher value.
Assay [7] in a line: yeast transport mutant growth inhibition pilot in 384-well plates, post-Golgi transport modulator project (AID 636; in the data active = inhibition above about 31%). Conditions: absorbance 615 nm, about 18 h, stronger effect = higher value.
Assay [8] in a line: growth suppression of yeast trafficking mutant, preliminary HTS, modulators of trafficking downstream of Golgi apparatus project, 1536-format plate, OD 615 nm (AID 637). Conditions: yeast transport mutant growth, absorbance 615 nm, 18 h; stronger effect = higher value.
[9] abbreviates: H69AR cells + 2 uM doxorubicin, measured here: viability with 2 uM doxorubicin, stronger effect = lower value.
The mark [10] stands for this setting: H69AR cells, compound alone cytotoxicity.

The source made the active and inactive calls. Cut-off read from the data, not from the text of the source, unless noted: active = inhibition above about 30%; inactive = the rest.

The term viability denotes a read-out of living cells in per cent, often relative to untreated cells. A word on the inhibition: it is the drop in the measured response relative to a control, in per cent.

Sequence of Receptor tyrosine-protein kinase erbB-2 (Homo sapiens) (P04626 whole entry, looked up): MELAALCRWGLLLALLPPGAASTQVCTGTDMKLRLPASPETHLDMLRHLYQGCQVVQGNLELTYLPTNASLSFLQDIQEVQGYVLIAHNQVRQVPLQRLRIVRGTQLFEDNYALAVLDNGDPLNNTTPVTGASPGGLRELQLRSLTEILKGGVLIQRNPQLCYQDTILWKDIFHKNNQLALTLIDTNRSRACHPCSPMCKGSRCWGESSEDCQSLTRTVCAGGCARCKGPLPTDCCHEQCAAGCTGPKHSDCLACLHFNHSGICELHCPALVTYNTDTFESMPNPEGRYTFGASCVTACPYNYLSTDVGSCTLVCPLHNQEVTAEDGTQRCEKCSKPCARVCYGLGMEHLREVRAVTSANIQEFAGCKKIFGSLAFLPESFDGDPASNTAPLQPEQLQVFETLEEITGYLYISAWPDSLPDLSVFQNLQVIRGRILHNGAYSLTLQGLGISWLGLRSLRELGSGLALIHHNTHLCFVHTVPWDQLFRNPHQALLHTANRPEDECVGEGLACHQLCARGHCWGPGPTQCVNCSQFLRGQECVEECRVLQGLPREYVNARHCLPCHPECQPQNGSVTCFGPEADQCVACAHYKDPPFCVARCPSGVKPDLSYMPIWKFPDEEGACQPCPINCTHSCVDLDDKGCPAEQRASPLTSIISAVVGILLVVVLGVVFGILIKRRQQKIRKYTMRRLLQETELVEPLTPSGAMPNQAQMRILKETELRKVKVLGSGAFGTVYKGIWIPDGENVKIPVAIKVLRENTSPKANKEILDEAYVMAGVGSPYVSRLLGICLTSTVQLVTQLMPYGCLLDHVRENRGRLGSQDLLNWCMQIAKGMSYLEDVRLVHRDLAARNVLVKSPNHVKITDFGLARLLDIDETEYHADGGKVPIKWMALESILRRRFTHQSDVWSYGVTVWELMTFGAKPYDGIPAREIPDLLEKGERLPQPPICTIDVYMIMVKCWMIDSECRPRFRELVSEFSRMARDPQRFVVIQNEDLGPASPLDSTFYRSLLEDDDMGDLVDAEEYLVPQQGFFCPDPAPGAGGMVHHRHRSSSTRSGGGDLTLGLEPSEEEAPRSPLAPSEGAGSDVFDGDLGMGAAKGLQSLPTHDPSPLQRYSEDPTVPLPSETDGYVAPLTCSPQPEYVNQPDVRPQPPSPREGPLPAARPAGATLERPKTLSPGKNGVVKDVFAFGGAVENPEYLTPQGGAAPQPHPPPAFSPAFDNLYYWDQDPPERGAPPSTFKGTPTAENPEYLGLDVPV

Turning to `COc1ccc(-n2c(Cc3cccn3C)nnc2SCC(=O)NCC2CCCO2)cc1` (stereo not given), the viability in assay [1] is 100%; in assay [3], 100% (inactive); in assay [4] it was 93.9% (inactive); in assay [5] it was 100% (inactive); in assay [6] (setting [9]), 92.3%; in assay [6] (setting [10]), 100%. Also, in assay [2], the Her2 level was 107% (inactive). Moreover, the differential viability (reversal) in assay [6] (H69AR cells + 2 uM doxorubicin) was 7.7% (inactive). Besides, the inhibition was -0.9% (inactive) in assay [7] and 3% (inactive) in assay [8].

Take `CCCCn1nnnc1SCC(=O)N1CCN(C(=O)c2ccco2)CC1`: the viability is 116% in assay [1]; 116% (inactive) in assay [3]; 111% (inactive) in assay [4]; 93.6% (inactive) in assay [5]; 86.3% in assay [6] (setting [9]); 93.6% in assay [6] (setting [10]). For the same compound, the Her2 level in assay [2] is 100% (inactive). Moreover, in assay [6] (H69AR cells + 2 uM doxorubicin), the differential viability (reversal) is 7.26% (inactive). The inhibition in assay [7] was -6.71% (inactive); in assay [8], 1.75% (inactive).

Regarding `CS(=O)(=O)N(CC(=O)NCc1ccccn1)c1ccc2c(c1)OCCO2`, the viability in assay [1] was 104%; in assay [3], 104% (inactive); in assay [4], 96.8% (inactive); in assay [5], 97.8% (inactive); in assay [6] (setting [9]) it was 87.9%; in assay [6] (setting [10]) it was 97.8%. For the same compound, the Her2 level in assay [2] was 104% (inactive). Besides, the differential viability (reversal) in assay [6] (H69AR cells + 2 uM doxorubicin) was 9.83% (inactive). Further, the inhibition in assay [7] is -6.93% (inactive); in assay [8], 4.35% (inactive).

In the case of `CCCNC(=O)NC(C(=O)OC)C12CC3CC(CC(C3)C1)C2` (stereo not given), the viability in assay [1] was 101%; in assay [3], 101% (inactive); in assay [4], 80.4% (inactive); in assay [5], 102% (inactive); in assay [6] (setting [9]), 91.6%; in assay [6] (setting [10]) it was 102%. Besides, in assay [2], the Her2 level is 76.5% (inactive). The differential viability (reversal) in assay [6] (H69AR cells + 2 uM doxorubicin) was 10.1% (inactive). Moreover, the inhibition in assay [7] was -5% (inactive); in assay [8] it was -1.5% (inactive).

As for `Cc1cc(-c2ccccc2)c2c3c(cn2n1)c(=O)n(C)c(=O)n3C`, the viability in assay [1] is 108%; in assay [3], 108% (inactive); in assay [4] it was 84.3% (inactive); in assay [5], 75.6% (inactive); in assay [6] (setting [9]), 76.1%; in assay [6] (setting [10]) it was 75.6%. The Her2 level in assay [2] is 83% (inactive). Also, in assay [6] (H69AR cells + 2 uM doxorubicin), the differential viability (reversal) was -0.565% (inactive). Also, the inhibition in assay [7] is -2.37% (inactive); in assay [8], 0.33% (inactive).

In the case of `CCC(C)(C)n1nnnc1C(c1ccc(OC)c(OC)c1)N1CCN(c2ccc(F)cc2)CC1` (stereo not given), the viability in assay [1] is 80%; in assay [3], 80% (inactive); in assay [4], 89.2% (inactive); in assay [5], 85.8% (inactive); in assay [6] (setting [9]) it was 54.5%; in assay [6] (setting [10]), 85.8%. The Her2 level in assay [2] is 93.5% (inactive). Besides, the differential viability (reversal) in assay [6] (H69AR cells + 2 uM doxorubicin) is 31.3% (inactive). In addition, the values for the inhibition in assay [7] and in assay [8] were -1.95% (inactive) and 2% (inactive), respectively.

`COC(=O)[C@H](C)NC(=O)NCc1ccc(F)cc1`: the viability in assay [1] is 102%; in assay [3], 102% (inactive); in assay [4] it was 102% (inactive); in assay [5], 95.3% (inactive); in assay [6] (setting [9]), 104%; in assay [6] (setting [10]) it was 95.3%. Moreover, the Her2 level in assay [2] is 95% (inactive). Besides, the differential viability (reversal) in assay [6] (H69AR cells + 2 uM doxorubicin) is -8.8% (inactive). The results for the inhibition in assay [7] and in assay [8] were -2.21% (inactive) and -1.43% (inactive), respectively.

For `O=C(NCCCn1ccnc1)c1csc2ccccc12`, the viability in assay [1] is 84.5%; in assay [3], 84.5% (inactive); in assay [4], 95.4% (inactive); in assay [5], 97.5% (inactive); in assay [6] (setting [9]), 85.6%; in assay [6] (setting [10]) it was 97.5%. Further, in assay [2], the Her2 level is 89.5% (inactive). The differential viability (reversal) in assay [6] (H69AR cells + 2 uM doxorubicin) was 11.9% (inactive). Besides, the inhibition in assay [7] was -3.03% (inactive); in assay [8], 3.67% (inactive).

Take `CC1(C)Cc2cccc(OCC(O)CN3CCN(c4ccccn4)CC3)c2O1` (stereo not given): the viability was 84% in assay [1]; 84% (inactive) in assay [3]; 86.1% (inactive) in assay [4]; 70.3% (inactive) in assay [5]; 88% in assay [6] (setting [9]); 70.3% in assay [6] (setting [10]). For the same compound, the Her2 level in assay [2] was 94% (inactive). Moreover, the differential viability (reversal) in assay [6] (H69AR cells + 2 uM doxorubicin) was -17.7% (inactive). In addition, the inhibition was -3.38% (inactive) in assay [7] and -7.3% (inactive) in assay [8].

As to `CCCN1C2=C(C(=O)CCC2)C(c2ccc(O)c(Br)c2)C2=C1CCCC2=O`, the viability in assay [1] is 96%; in assay [3], 96% (inactive); in assay [4] it was 96.8% (inactive); in assay [5] it was 91.8% (inactive); in assay [6] (setting [9]), 92.8%; in assay [6] (setting [10]), 91.8%. Moreover, the Her2 level in assay [2] was 85.5% (inactive). In addition, the differential viability (reversal) in assay [6] (H69AR cells + 2 uM doxorubicin) is -1.01% (inactive). Also, the inhibition in assay [7] is -7.11% (inactive); in assay [8] it was 2% (inactive).

`O=C(c1cnn2c(C(F)(F)F)cc(-c3ccco3)nc12)N1CCc2ccccc2C1`: the viability in assay [1] was 76%; in assay [3], 76% (inactive); in assay [4] it was 69.9% (inactive); in assay [5], 89.6% (inactive); in assay [6] (setting [9]) it was 85.7%; in assay [6] (setting [10]), 89.6%. The Her2 level in assay [2] was 112% (inactive). Moreover, the differential viability (reversal) in assay [6] (H69AR cells + 2 uM doxorubicin) was 3.92% (inactive). The inhibition in assay [7] is -1.33% (inactive); in assay [8], -9.37% (inactive).

Turning to `Cc1ccc2c(Cl)cc(Cl)c(OCc3c(C)noc3C)c2n1`, the viability in assay [1] is 102%; in assay [3], 102% (inactive); in assay [4] it was 84.7% (inactive); in assay [5], 84.9% (inactive); in assay [6] (setting [9]) it was 85.1%; in assay [6] (setting [10]) it was 84.9%. In assay [2], the Her2 level is 99.5% (inactive). In addition, the differential viability (reversal) in assay [6] (H69AR cells + 2 uM doxorubicin) was -0.21% (inactive). The inhibition in assay [7] is 6.08% (inactive); in assay [8], 13.3% (inactive).

Turning to `CC1CN(C(=O)c2scc3c2OCCO3)CC(C)O1` (stereo not given), the viability in assay [1] is 102%; in assay [3] it was 102% (inactive); in assay [4], 101% (inactive); in assay [5], 104% (inactive); in assay [6] (setting [9]), 91.9%; in assay [6] (setting [10]) it was 104%. Moreover, in assay [2], the Her2 level is 76% (inactive). The differential viability (reversal) in assay [6] (H69AR cells + 2 uM doxorubicin) is 12.1% (inactive). Also, the inhibition in assay [7] is -7.3% (inactive); in assay [8] it was 5.24% (inactive).

Consider `Cc1csc(NC(=O)CSc2nsc(SCC(=O)Nc3nc(C)cs3)c2C#N)n1`, for which the viability in assay [1] is 94.5%; in assay [3] it was 94.5% (inactive); in assay [4] it was 58.7% (inactive); in assay [5], 6.57% (active); in assay [6] (setting [9]) it was 7.88%; in assay [6] (setting [10]) it was 6.57%. In addition, the Her2 level in assay [2] is 69% (inactive). Further, the differential viability (reversal) in assay [6] (H69AR cells + 2 uM doxorubicin) is -1.3% (inactive). Also, the inhibition in assay [7] is -6.67% (inactive); in assay [8], -1.43% (inactive).

As to `O=C1CCCCCN1CSc1nc2ccccc2s1`, the viability in assay [1] is 123%; in assay [3], 123% (inactive); in assay [4], 80.5% (inactive); in assay [5], 88% (inactive); in assay [6] (setting [9]), 83.3%; in assay [6] (setting [10]), 88%. Moreover, in assay [2], the Her2 level is 101% (inactive). Besides, the differential viability (reversal) in assay [6] (H69AR cells + 2 uM doxorubicin) is 4.73% (inactive). For the same compound, the inhibition was -5.45% (inactive) in assay [7] and -2.62% (inactive) in assay [8].

The record behind these values is PubChem BioAssay.
